Among the data in the array DNA melting data of Ke et al. (doi:10.1101/2024.01.08.574731) are folding enthalpy and Tm values, retold here.

Data set [1] is described as follows: folding enthalpy; higher = less favourable; fluorescence melt of hairpins on a sequencing array, two-state fit. The note with it: sodium 0.088 M. An outline of the steps:
(§1)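 Library hairpins on a sequenced MiSeq flow cell carried annealed Cy3 and quencher oligos, and their Cy3 fluorescence was imaged in 50 mM Na-HEPES pH 8.0 with 25 mM NaCl, in 2.5 °C steps up to 60 °C. Signals were normalised to Cy3 before quenching and to control constructs. Melting temperature and folding enthalpy were obtained from bootstrapped two-state fits, combined by inverse-variance weighting across four replicates, and the fitted temperatures were then raised by 9.35 °C to match UV melts.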

The nature of data set [2]: melting temperature; fluorescence melt of hairpins on a sequencing array, two-state fit, raised by 9.35 °C to match UV melts. Conditions: sodium 0.088 M. Put shortly:
as §1

Take GACTCCGAAAGGAGTGTC ((((((....)))..))): the folding enthalpy in data set [1] was -12.3 kcal/mol. The Tm in data set [2] turned out to be 58.4 °C.

GACTCCGAAAGGATGTC ((((((....))).))): in data set [1], the folding enthalpy was -30.7 kcal/mol. Also, the Tm in data set [2] came out at 51 °C.

With GACTCCGGAAACGAAGTC ((((.((....)).)))), the folding enthalpy in data set [1] was -29.4 kcal/mol. Besides, in data set [2], the Tm was found to be 37.1 °C.

In the case of GACTCGAAAGAGTC (((((....))))), the folding enthalpy in data set [1] is -32.1 kcal/mol. For the same sequence, the Tm in data set [2] amounted to 61.2 °C.

Take GACTCGACGAAAGTCGTC (((..(((....)))))): the folding enthalpy in data set [1] was -8.01 kcal/mol. Also, in data set [2], the Tm is 31.4 °C.

GACTCTCCGAAAGGAGTC (((..(((....)))))): the folding enthalpy in data set [1] was -9.54 kcal/mol. Further, in data set [2], the Tm worked out at 35.3 °C.

Regarding GACTCTGCGAAAGCAGTC (((..(((....)))))), the folding enthalpy in data set [1] is -7.87 kcal/mol. Moreover, in data set [2], the Tm turned out to be 32.2 °C.

On to GACTGACGAAAGTCCGTC (((.(((....))).))), for which the folding enthalpy in data set [1] is -29.4 kcal/mol. The Tm in data set [2] was found to be 49.2 °C.

As to GACTGAGAAATCAGTC ((((((....)))))), the folding enthalpy in data set [1] was -33 kcal/mol. For the same sequence, the Tm in data set [2] was found to be 53.1 °C.

As to GACTGAGGAAACTCGGTC (((.(((....))).))), in data set [1], the folding enthalpy is -41.1 kcal/mol. In data set [2], the Tm is 50.4 °C.

For the sequence GACTGCGAAAGCATGTC ((((((....))).))), the folding enthalpy in data set [1] was -23.1 kcal/mol. Besides, the Tm in data set [2] is 54.5 °C.

In the case of GACTGCGGAAACGTAGTC ((((.((....)).)))), the folding enthalpy in data set [1] is -39.6 kcal/mol. The Tm in data set [2] turned out to be 52.6 °C.

For the sequence GACTGGCGAAAGCCGTC (((.(((....)))))), in data set [1], the folding enthalpy is -11.5 kcal/mol. Further, in data set [2], the Tm is 67 °C.

For the sequence GACTGGGGAAACCCAATC ((.((((....)))).)), in data set [1], the folding enthalpy was -14.6 kcal/mol. In data set [2], the Tm came to 31.7 °C.

Turning to GACTGGGGAAACCCAGTC (((((((....))))))), in data set [1], the folding enthalpy was -40.3 kcal/mol. In addition, the Tm in data set [2] turned out to be 66.6 °C.

Take GACTGGGGAAACCTGGTC (((..((....))..))): the folding enthalpy in data set [1] is -34.9 kcal/mol. Also, the Tm in data set [2] was found to be 38.9 °C.

As for GACTGTGGAAACACAATC ((.((((....)))).)), the folding enthalpy in data set [1] was -15.5 kcal/mol. The Tm in data set [2] turned out to be 31.6 °C.

With GACTGTGGAAACATGGTC (((..((....))..))), the folding enthalpy in data set [1] is -28.7 kcal/mol. Moreover, the Tm in data set [2] came to 37.9 °C.

As to GACTTCGGAAACGAAGCC (.(((((....))))).), the folding enthalpy in data set [1] was -15 kcal/mol. Besides, in data set [2], the Tm is 45.6 °C.

As for GACTTGGGAAACTAAGTC (((((.(....).))))), the folding enthalpy in data set [1] was -28.2 kcal/mol. Besides, in data set [2], the Tm came to 42.5 °C.

As to GACTTTGCGAAAGCAGTC (((..(((....)))))), in data set [1], the folding enthalpy is -14.4 kcal/mol. In addition, the Tm in data set [2] was 32.8 °C.

Take GAGAAACGAAAGTTACTC (((.(((....))).))): the folding enthalpy in data set [1] was -28.9 kcal/mol. Besides, the Tm in data set [2] stood at 41.7 °C.

Consider GAGAACCGAAAGGTACTC (((.(((....))).))), for which, in data set [1], the folding enthalpy was -34.9 kcal/mol. Further, the Tm in data set [2] came out at 50.7 °C.

In the case of GAGAACGAAAGTTTTCTC ((((((....)))..))), the folding enthalpy in data set [1] was -30.2 kcal/mol. Further, the Tm in data set [2] worked out at 38.4 °C.

Consider GAGAACGGAAACGCTCTC ((((.((....)).)))), for which the folding enthalpy in data set [1] is -28.6 kcal/mol. In addition, in data set [2], the Tm is 43.2 °C.

With GAGAACGGAAACGTTCTC (((((((....))))))), the folding enthalpy in data set [1] is -41.8 kcal/mol. Also, the Tm in data set [2] stood at 64.7 °C.

For GAGAAGCGAAAGCTCTC (((.(((....)))))), the folding enthalpy in data set [1] is -20.1 kcal/mol. The Tm in data set [2] was determined as 50.2 °C.

For the sequence GAGAAGCGAAAGCTGCTC (((.(((....))).))), the folding enthalpy in data set [1] is -27.4 kcal/mol. Besides, in data set [2], the Tm turned out to be 58.1 °C.

For the sequence GAGAAGGGAAACCTTCTC (((((((....))))))), the folding enthalpy in data set [1] is -50.6 kcal/mol. Moreover, the Tm in data set [2] amounted to 55.5 °C.

For GAGAATGAAAATTCTC ((((((....)))))), the folding enthalpy in data set [1] was -31.8 kcal/mol. Besides, the Tm in data set [2] was found to be 46 °C.

As to GAGACAGGAAACTGCCTC (((.(((....))).))), in data set [1], the folding enthalpy is -39.7 kcal/mol. For the same sequence, the Tm in data set [2] is 42.3 °C.

As for GAGACAGGAAACTGTCCC (.(((((....))))).), in data set [1], the folding enthalpy is -13 kcal/mol. Further, in data set [2], the Tm amounted to 39.4 °C.

As to GAGACAGGAAACTGTCTC (((((((....))))))), the folding enthalpy in data set [1] is -49.7 kcal/mol. For the same sequence, the Tm in data set [2] worked out at 60.1 °C.

On to GAGACCACGAAAGTGCTC (((..(((....)))))), for which the folding enthalpy in data set [1] was -9.82 kcal/mol. Also, in data set [2], the Tm turned out to be 27.7 °C.

Regarding GAGACCCGAAAGGGCTC (((.(((....)))))), the folding enthalpy in data set [1] is -26.8 kcal/mol. In data set [2], the Tm worked out at 55.4 °C.

For the sequence GAGACCGAAAGGTAACTC ((((((....)))..))), the folding enthalpy in data set [1] is -12.3 kcal/mol. Further, the Tm in data set [2] worked out at 39.7 °C.

For GAGACCGAAAGGTACCTC ((((((....)))..))), the folding enthalpy in data set [1] is -11.9 kcal/mol. Also, in data set [2], the Tm stood at 30.7 °C.

Turning to GAGACCGAAAGGTATCTC ((((((....)))..))), the folding enthalpy in data set [1] is -24 kcal/mol. Besides, the Tm in data set [2] worked out at 53 °C.

Consider GAGACCGAAAGGTGCTC ((((((....))).))), for which the folding enthalpy in data set [1] was -21.4 kcal/mol. Moreover, the Tm in data set [2] came out at 46.9 °C.

Consider GAGACCGAAAGGTTCCTC ((((((....)))..))), for which, in data set [1], the folding enthalpy is -12.4 kcal/mol. Also, the Tm in data set [2] was determined as 32 °C.

In the case of GAGACCGAAAGGTTGCTC ((((((....)))..))), the folding enthalpy in data set [1] is -14.1 kcal/mol. Further, in data set [2], the Tm was found to be 36.2 °C.

On to GAGACCGAAAGGTTTCTC ((((((....)))..))), for which the folding enthalpy in data set [1] is -22.5 kcal/mol. For the same sequence, in data set [2], the Tm is 50.6 °C.

For the sequence GAGACCGGAAACGATCTC ((((.((....)).)))), the folding enthalpy in data set [1] was -31.9 kcal/mol. Moreover, the Tm in data set [2] came out at 42 °C.

Regarding GAGACGCCGAAAGGCCTC (((..(((....)))))), the folding enthalpy in data set [1] is -8.48 kcal/mol. The Tm in data set [2] was 30.6 °C.

GAGACGGCGAAAGCCCTC (((..(((....)))))): in data set [1], the folding enthalpy was -6.29 kcal/mol. In addition, the Tm in data set [2] was determined as 34.5 °C.

On to GAGACTGGAAACGGTCTC (((((.(....).))))), for which, in data set [1], the folding enthalpy is -46 kcal/mol. Moreover, the Tm in data set [2] was 49.9 °C.

Take GAGAGACGAAAGTCCTC (((.(((....)))))): the folding enthalpy in data set [1] was -17.9 kcal/mol. For the same sequence, in data set [2], the Tm is 46.9 °C.

GAGAGAGGAAACTCCCTC (((.(((....))).))): in data set [1], the folding enthalpy was -22.1 kcal/mol. Also, the Tm in data set [2] came to 28.6 °C.

With GAGAGCCGAAAGGCGCTC (((.(((....))).))), the folding enthalpy in data set [1] is -22.9 kcal/mol. Besides, in data set [2], the Tm came out at 67.8 °C.

On to GAGAGCGAAAGCTAGCTC ((((((....)))..))), for which the folding enthalpy in data set [1] is -13.8 kcal/mol. Moreover, the Tm in data set [2] amounted to 36.6 °C.

With GAGAGCGAAAGCTATCTC ((((((....)))..))), the folding enthalpy in data set [1] is -22.4 kcal/mol. For the same sequence, the Tm in data set [2] was found to be 51.2 °C.

With GAGAGCGAAAGCTGTCTC ((((((....)))..))), in data set [1], the folding enthalpy was -20.3 kcal/mol. The Tm in data set [2] is 51.1 °C.

Regarding GAGAGCGAAAGCTTTCTC ((((((....)))..))), in data set [1], the folding enthalpy was -21.4 kcal/mol. In addition, in data set [2], the Tm was 46.6 °C.

For GAGAGGAAACTCTC (((((....))))), the folding enthalpy in data set [1] is -23.4 kcal/mol. In data set [2], the Tm turned out to be 44.6 °C.

For GAGAGGGGAAACCCTTTC ((.((((....)))).)), the folding enthalpy in data set [1] was -16.8 kcal/mol. Besides, in data set [2], the Tm turned out to be 36.4 °C.
